Reference: ChEMBL document CHEMBL4699451, “Discovery of BIIB068: A Selective, Potent, Reversible Bruton's Tyrosine Kinase Inhibitor as an Orally Efficacious Agent for Autoimmune Diseases” (J Med Chem, 2020)
pIC50: −log10 of the molar value.

Tests used:
[1] = Cmax in dog at 5 mg/kg, po; type: ADME, organism-based, Canis lupus familiaris; design: route oral, dose 5 mg/kg; details: in vivo
[2] = Toxicity in Sprague-Dawley rat assessed as effect on clinical sign measured up to 13 weeks; details: in vivo, 2184 h
Outline: (§1)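 GLP toxicity studies lasting up to 13 weeks, run in Sprague-Dawley rats and cynomolgus monkeys.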

[3] = Toxicity in cynomolgus monkey assessed as effect on gross pathology measured up to 13 weeks; design: species or system Macaca fascicularis; details: in vivo, 2184 h; outline: as §1
[4] = Toxicity in cynomolgus monkey assessed as histopathological changes measured up to 13 weeks; design: species or system Macaca fascicularis; details: in vivo, 2184 h; outline: as §1
[5] = Tmax in human at 10 to 120 mg administered orally using tablet form of sample; type: ADME; details: in vivo, po, dose 10-120 mg
Outline: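 Single ascending oral tablet doses from 10 mg up to 120 mg given to healthy volunteers; plasma concentration followed over time after dosing.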

[6] = Genotoxicity in Sprague-Dawley rat assessed as clastogenic activity by micronucleus assay; type: toxicity
Outline: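 In vivo micronucleus test in Sprague-Dawley rats; bone marrow scored for micronuclei, clastogenic activity and disruption of the mitotic apparatus.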

[7] = Lipophilicity, log D of compound by UV-HPLC method; type: physicochemical
[8] = Half life in cynomolgus monkey at 1 mg/kg, iv; type: ADME, organism-based, Macaca fascicularis; details: in vivo
Cytochrome P450 3A4 [9] = target: T1, Cytochrome P450 3A4 (Homo sapiens, UniProt P08684); test: Induction of CYP3A4 in human hepatocytes up to 50 uM; type: ADME, cell-based, Hepatocyte
T1 sequence (P08684 whole entry): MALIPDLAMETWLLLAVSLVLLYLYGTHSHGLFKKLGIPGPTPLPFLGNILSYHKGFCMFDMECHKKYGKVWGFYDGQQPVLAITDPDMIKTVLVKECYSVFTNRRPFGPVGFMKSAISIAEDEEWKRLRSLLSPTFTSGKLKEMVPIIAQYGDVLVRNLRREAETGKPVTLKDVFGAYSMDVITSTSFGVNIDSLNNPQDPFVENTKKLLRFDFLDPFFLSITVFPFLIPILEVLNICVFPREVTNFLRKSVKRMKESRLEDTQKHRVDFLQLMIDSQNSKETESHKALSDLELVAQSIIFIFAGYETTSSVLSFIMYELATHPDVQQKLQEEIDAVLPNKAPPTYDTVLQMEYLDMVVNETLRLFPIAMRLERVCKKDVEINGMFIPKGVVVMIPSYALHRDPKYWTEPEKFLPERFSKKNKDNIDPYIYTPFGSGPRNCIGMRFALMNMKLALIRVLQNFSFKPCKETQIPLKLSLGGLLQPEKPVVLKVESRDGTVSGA
Outline: (§2)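 Sandwich-cultured human hepatocytes exposed at concentrations up to 50 μM; induction of CYP1A2, 2B6 and 3A4 assessed.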

[10] = Volume of distribution at steady state in rat at 1 mg/kg, iv; type: ADME, organism-based; details: in vivo, read-out: Vdss
Outline: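 Intravenous dosing at 1 mg/kg in male SD rats, measured in triplicate; vehicle 40% NMP solution. Clearance expressed as %Qh.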

[11] = Toxicity in Sprague-Dawley rat assessed as effect on respiratory system administered as single dose; details: in vivo
Outline: (§3)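 Single-dose CNS and respiratory safety studies in rats.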

[12] = Toxicity in Sprague-Dawley rat assessed as effect on organ weight measured up to 13 weeks; details: in vivo, 2184 h; outline: as §1
[13] = Drug metabolism in human liver microsomes assessed as N-demethylation; type: ADME, Microsome
[14] = Toxicity in Sprague-Dawley rat assessed as effect on CNS administered as single dose; details: in vivo; outline: as §3
[15] = Toxicity in Sprague-Dawley rat assessed as change in ECG measured up to 13 weeks; details: in vivo, 2184 h; outline: as §1
[16] = Stability in Beagle dog plasma assessed as parent compound remaining after 6 hrs; type: ADME, cell-free, Canis lupus familiaris; details: read-out: Stabilty
Outline: (§4)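 Compound incubated in plasma for 6 hours, then percentage of parent compound remaining determined.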

[17] = Cmax in cynomolgus monkey at 5 mg/kg, po; type: ADME, organism-based, Macaca fascicularis; design: route oral, dose 5 mg/kg; details: in vivo
[18] = Half life in human at 10 to 120 mg administered orally using tablet form of sample; type: ADME; details: in vivo, po, dose 10-120 mg
Outline: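 Phase I single ascending dose study in healthy volunteers; oral tablet at 10 mg escalating through a 120 mg cohort; plasma pharmacokinetics followed, median t1/2 reported per cohort.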

[19] = Stability in cynomolgus monkey plasma assessed as parent compound remaining after 6 hrs; type: ADME, cell-free, Macaca fascicularis; details: read-out: Stabilty; outline: as §4
[20] = Toxicity in cynomolgus monkey assessed as change in ECG measured up to 13 weeks; design: species or system Macaca fascicularis; details: in vivo, 2184 h; outline: as §1
[21] = Oral bioavailability in dog at 5 mg/kg; type: ADME, organism-based, Canis lupus familiaris; details: in vivo
[22] = AUC in rat at 5 mg/kg, po; type: ADME, organism-based; design: dose 5 mg/kg; details: in vivo
[23] = Clearance in rat at 1 mg/kg, iv; type: ADME, organism-based; details: in vivo
[24] = Kinetic solubility of compound at pH 6.8 by shake flask method; type: physicochemical; details: buffer, read-out: Kinetic_solubility
[25] = Volume of distribution at steady state in cynomolgus monkey at 1 mg/kg, iv; type: ADME, organism-based, Macaca fascicularis; details: in vivo, read-out: Vdss
Outline: (§5)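 Intravenous dosing at 1 mg/kg; vehicle 70:30 PEG-400:H2O solution.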

[26] = Toxicity in Sprague-Dawley rat assessed as effect on gross pathology measured up to 13 weeks; details: in vivo, 2184 h; outline: as §1
[27] = Toxicity in cynomolgus monkey assessed as effect on organ weight measured up to 13 weeks; design: species or system Macaca fascicularis; details: in vivo, 2184 h; outline: as §1
Cytochrome P450 2C19 = Cytochrome P450 2C19 (Homo sapiens, UniProt P33261); test: Inhibition of CYP2C19 in human liver microsomes using S-mephenytoin as substrate measured after 30 mins in presence of NADPH by LC-MS/MS analysis; type: ADME
Sequence of Cytochrome P450 2C19 (P33261 whole entry): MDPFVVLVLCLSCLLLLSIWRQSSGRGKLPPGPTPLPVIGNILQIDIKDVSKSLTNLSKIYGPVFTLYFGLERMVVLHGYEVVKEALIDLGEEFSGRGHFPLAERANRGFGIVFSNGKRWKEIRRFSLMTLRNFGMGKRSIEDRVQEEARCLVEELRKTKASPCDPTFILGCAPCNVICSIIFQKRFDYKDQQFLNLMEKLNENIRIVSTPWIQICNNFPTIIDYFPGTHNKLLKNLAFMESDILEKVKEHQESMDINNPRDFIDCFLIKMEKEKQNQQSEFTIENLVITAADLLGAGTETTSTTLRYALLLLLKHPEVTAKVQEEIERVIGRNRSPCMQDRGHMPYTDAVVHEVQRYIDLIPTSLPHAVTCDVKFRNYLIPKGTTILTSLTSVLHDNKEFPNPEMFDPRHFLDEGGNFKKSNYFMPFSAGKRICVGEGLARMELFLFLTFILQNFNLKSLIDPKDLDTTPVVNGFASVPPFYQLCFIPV

Cytochrome P450 2B6 = target: T2, Cytochrome P450 2B6 (Homo sapiens, UniProt P20813); test: Induction of CYP2B6 in human hepatocytes up to 50 uM; type: ADME, cell-based, Hepatocyte; outline: as §2
T2 sequence (P20813 whole entry): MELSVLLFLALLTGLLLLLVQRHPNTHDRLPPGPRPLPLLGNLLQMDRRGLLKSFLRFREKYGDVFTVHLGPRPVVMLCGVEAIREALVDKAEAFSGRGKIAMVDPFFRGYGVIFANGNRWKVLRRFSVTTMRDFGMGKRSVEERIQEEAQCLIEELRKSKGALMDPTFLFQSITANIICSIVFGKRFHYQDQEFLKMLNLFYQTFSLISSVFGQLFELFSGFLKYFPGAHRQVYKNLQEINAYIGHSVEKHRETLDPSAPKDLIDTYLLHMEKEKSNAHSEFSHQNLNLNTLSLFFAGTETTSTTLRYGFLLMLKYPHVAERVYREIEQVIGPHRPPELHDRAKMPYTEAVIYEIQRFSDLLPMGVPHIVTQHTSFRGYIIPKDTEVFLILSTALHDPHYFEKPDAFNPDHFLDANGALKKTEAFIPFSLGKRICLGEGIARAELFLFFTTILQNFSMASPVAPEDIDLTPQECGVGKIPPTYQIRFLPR

[28] = Toxicity in cynomolgus monkey assessed as effect on clinical sign measured up to 13 weeks; design: species or system Macaca fascicularis; details: in vivo, 2184 h; outline: as §1
[29] = Volume of distribution at steady state in dog at 1 mg/kg, iv; type: ADME, organism-based, Canis lupus familiaris; details: in vivo, read-out: Vdss; outline: as §5
[30] = AUC in cynomolgus monkey at 5 mg/kg, po; type: ADME, organism-based, Macaca fascicularis; design: dose 5 mg/kg; details: in vivo
[31] = Toxicity in cynomolgus monkey assessed as effect on clinical pathology measured up to 13 weeks; design: species or system Macaca fascicularis; details: in vivo, 2184 h; outline: as §1
[32] = Protein binding in human plasma assessed as unbound fraction at 2 uM by rapid equilibrium dialysis method; type: ADME, cell-free
Outline: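 Unbound fraction in human plasma determined by rapid equilibrium dialysis at 2 µM compound.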

[33] = Kinetic solubility of compound at pH 1.5 by shake flask method; type: physicochemical; details: buffer, read-out: Kinetic_solubility
[34] = Cmax in rat at 5 mg/kg, po; type: ADME, organism-based; design: route oral, dose 5 mg/kg; details: in vivo
[35] = Toxicity in cynomolgus monkey assessed as effect on cardiovascular system administered as single dose; design: species or system Macaca fascicularis; details: in vivo
Outline: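 Single-dose cardiovascular safety study in cynomolgus monkeys.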

Cytochrome P450 2C9 = Cytochrome P450 2C9 (Homo sapiens, UniProt P11712); test: Inhibition of CYP2C9 in human liver microsomes using tolbutamide as substrate measured after 15 mins in presence of NADPH by LC-MS/MS analysis; type: ADME
Sequence of Cytochrome P450 2C9 (P11712 whole entry): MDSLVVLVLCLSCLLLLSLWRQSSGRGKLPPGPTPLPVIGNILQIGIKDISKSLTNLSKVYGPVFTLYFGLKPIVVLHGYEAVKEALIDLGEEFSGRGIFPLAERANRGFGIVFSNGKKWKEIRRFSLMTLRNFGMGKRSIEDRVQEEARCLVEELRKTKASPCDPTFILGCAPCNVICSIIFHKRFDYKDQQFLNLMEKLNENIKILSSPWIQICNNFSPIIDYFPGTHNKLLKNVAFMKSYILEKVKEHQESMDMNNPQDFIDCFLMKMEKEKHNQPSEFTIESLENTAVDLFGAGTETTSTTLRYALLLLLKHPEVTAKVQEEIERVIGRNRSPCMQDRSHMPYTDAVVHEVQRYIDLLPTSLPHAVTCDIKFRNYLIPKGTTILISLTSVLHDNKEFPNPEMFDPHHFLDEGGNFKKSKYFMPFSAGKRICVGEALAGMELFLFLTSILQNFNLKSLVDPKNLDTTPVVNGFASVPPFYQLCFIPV

Cytochrome P450 3A4 [36] = target: T1, Cytochrome P450 3A4; test: Inhibition of CYP3A4 in human liver microsomes using testosterone as substrate measured after 15 mins in presence of NADPH by LC-MS/MS analysis; type: ADME
[37] = Toxicity in Sprague-Dawley rat measured up to 13 weeks; details: in vivo; outline: as §1
[38] = Drug metabolism in human liver microsomes assessed as O-deisopropylation; type: ADME, Microsome

Q: With `Cc1cc(-c2ccnc(Nc3cnn(C)c3)n2)ccc1CNC(=O)N1CC(OC(C)C)C1` as the molecule, how does the Cmax [1] read?
A: 652 ng/mL

Q: What about the Activity [2] of the same molecule?
A: Non-Toxic

Q: And the Activity [3]?
A: Non-Toxic

Q: And the Activity [4]?
A: Non-Toxic

Q: What about the Tmax [5] of the same molecule?
A: 54 min

Q: And the Activity [6]?
A: Non-Toxic

Q: What about the logD [7] of the same molecule?
A: 2.32

Q: What about the half-life [8] of the same molecule?
A: 54 min

Q: What about the Activity (Cytochrome P450 3A4 [9]) of the same molecule?
A: Not Active

Q: What about the Vd [10] of the same molecule?
A: 0.2 L/kg

Q: What about the Activity [11] of the same molecule?
A: Non-Toxic

Q: And the Activity [12]?
A: Non-Toxic

Q: What about the Drug metabolism [13] of the same molecule?
A: Metabolite_Detected

Q: What about the Activity [14] of the same molecule?
A: Non-Toxic

Q: And the Activity [15]?
A: Non-Toxic

Q: And the remaining at 6 h [16]?
A: > 95%

Q: And the Cmax [17]?
A: 282 ng/mL

Q: And the half-life [18]?
A: 360 min

Q: And the remaining at 6 h [19]?
A: > 95%

Q: What about the Activity [20] of the same molecule?
A: Non-Toxic

Q: And the bioavailability [21]?
A: 26%

Q: And the AUC [22]?
A: 11900 ng·h/mL

Q: What about the clearance [23] of the same molecule?
A: 3 mL/min/kg

Q: What about the solubility kinetic [24] of the same molecule?
A: > 10 µg/mL

Q: What about the Vd [25] of the same molecule?
A: 0.7 L/kg

Q: What about the Activity [26] of the same molecule?
A: Non-Toxic

Q: What about the Activity [27] of the same molecule?
A: Non-Toxic

Q: And the pIC50 (Cytochrome P450 2C19)?
A: < 4.60

Q: What about the Activity (Cytochrome P450 2B6) of the same molecule?
A: Not Active

Q: What about the Activity [28] of the same molecule?
A: Non-Toxic

Q: And the Vd [29]?
A: 1.2 L/kg

Q: And the AUC [30]?
A: 2350 ng·h/mL

Q: What about the Activity [31] of the same molecule?
A: Non-Toxic

Q: What about the fraction unbound at 2 µM [32] of the same molecule?
A: 0.059

Q: And the solubility kinetic [33]?
A: > 50 µg/mL

Q: And the Cmax [34]?
A: 2920 ng/mL

Q: And the Activity [35]?
A: Non-Toxic

Q: What about the pIC50 (Cytochrome P450 2C9) of the same molecule?
A: < 4.60

Q: And the pIC50 (Cytochrome P450 3A4 [36])?
A: < 4.60

Q: And the NOAEL at 2184 h [37]?
A: 50 mg/kg/day

Q: What about the Drug metabolism [38] of the same molecule?
A: Metabolite_Detected
